Laboratory results: ChEMBL document CHEMBL1131177, “A novel class of orally active non-peptide bradykinin B2 receptor antagonists. 4. Discovery of novel frameworks mimicking the active conformation” (J Med Chem, 1998)
One block for each compound: values may come before it.

Columns and labels:
B2 bradykinin receptor [1] = target: T1, B2 bradykinin receptor (Cavia porcellus, UniProt O70526); assay: Inhibition of the specific binding of [3H]BK to Bradykinin receptor B2 in guinea pig ileum membrane preparations; type: cell membranes
T1 sequence (O70526 whole entry): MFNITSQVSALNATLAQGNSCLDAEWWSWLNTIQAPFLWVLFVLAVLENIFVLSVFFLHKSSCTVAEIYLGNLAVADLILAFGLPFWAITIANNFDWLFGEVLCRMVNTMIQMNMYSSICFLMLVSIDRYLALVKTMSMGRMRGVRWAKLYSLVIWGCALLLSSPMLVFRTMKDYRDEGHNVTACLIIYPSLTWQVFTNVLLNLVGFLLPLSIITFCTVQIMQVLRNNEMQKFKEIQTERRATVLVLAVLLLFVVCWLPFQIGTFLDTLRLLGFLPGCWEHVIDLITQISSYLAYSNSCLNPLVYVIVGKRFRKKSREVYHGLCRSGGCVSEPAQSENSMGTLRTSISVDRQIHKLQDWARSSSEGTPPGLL
Method in brief: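 Male Hartley guinea pig ileum membranes (100000g pellet) at 0.2 mg protein/mL in pH 6.8 TES buffer with phenanthroline, bacitracin, DTT, captopril, BSA. Incubated with 0.06 nM [3H]BK plus varying compound concentrations, 60 min, room temperature. Filtration harvest, scintillation counting. Nonspecific binding defined with 1 µM unlabeled BK. IC50 as mean of at least three determinations.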

B2 bradykinin receptor [2] = target: T2, B2 bradykinin receptor (Homo sapiens, UniProt P30411); assay: Inhibition of the specific binding of [3H]BK to human recombinant Bradykinin receptor B2 expressed in CHO cells.; type: cell-based
T2 sequence (P30411 whole entry): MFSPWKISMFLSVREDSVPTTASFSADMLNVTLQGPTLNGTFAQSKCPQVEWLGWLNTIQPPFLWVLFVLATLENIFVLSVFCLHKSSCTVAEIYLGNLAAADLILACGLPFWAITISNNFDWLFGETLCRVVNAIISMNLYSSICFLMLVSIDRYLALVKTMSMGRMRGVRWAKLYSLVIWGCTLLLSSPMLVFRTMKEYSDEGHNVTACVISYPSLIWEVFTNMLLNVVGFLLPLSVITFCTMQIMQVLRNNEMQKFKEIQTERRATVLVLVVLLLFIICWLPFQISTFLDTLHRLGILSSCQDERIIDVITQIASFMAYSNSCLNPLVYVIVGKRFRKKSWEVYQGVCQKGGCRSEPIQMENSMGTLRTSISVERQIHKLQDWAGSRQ
Method in brief: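 Intact CHO (dhfr-) cells stably expressing human B2, seeded at 3.0 × 10^4 cells/well and cultured 1 day. Incubated with 1.0 nM [3H]BK and compound, 2 h at 4 °C, in HEPES/N-methyl-D-glucamine buffer pH 7.2 with bacitracin, enalaprilat, BSA. Cells solubilized in SDS/NaOH for scintillation counting. Nonspecific binding defined with 1 µM BK. Run three times.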

Cavia porcellus = assay: Antagonistic activity in inhibiting BK-induced bronchoconstriction in guinea pigs by oral administration at 1 mg/kg dose.; type: functional
Method in brief: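 Male Hartley guinea pigs (470-750 g), fasted overnight, anesthetized with pentobarbital 30 mg/kg ip, ventilated 10 mL/kg at 60 breaths/min; alcuronium 0.5 mg/kg iv, propranolol 10 mg/kg sc. BK 5 µg/kg iv; peak rise in insufflation pressure (modified Konzett–Rössler). Compound in 0.5% methylcellulose given via esophageal cannula; BK repeated 30 min later. % inhibition vs vehicle group; n = 3-4/dose.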

SMILES: CNC(=O)c1ccc(/C=C/C(=O)NCc2ccccc2-c2ccc(C)c(COc3cccc4ccc(C)nc34)c2C)cc1
- IC50 (B2 bradykinin receptor [2]): 2.6 nM

SMILES: CNC(=O)c1ccc(/C=C/C(=O)NCC(=O)N(C)c2ccc(OC)c(COc3cccc4ccc(C)nc34)c2OC)cc1
- IC50 (B2 bradykinin receptor [1]): 17 nM
- IC50 (B2 bradykinin receptor [2]): 210 nM

SMILES: CNC(=O)c1ccc(/C=C/C(=O)NCC(=O)N(C)c2ccc(Cl)c(COc3cccc4ccc(C)nc34)c2)cc1
- IC50 (B2 bradykinin receptor [1]): 5.1 nM
- IC50 (B2 bradykinin receptor [2]): 110 nM

SMILES: Cc1ccc2cccc(OCc3c(Cl)ccc(-n4cccc4CNC(=O)/C=C/c4ccc(N5CCCC5=O)cc4)c3Cl)c2n1
- IC50 (B2 bradykinin receptor [1]): 0.58 nM
- inhibition in vivo at 1 mg/kg (Cavia porcellus): 36%
- IC50 (B2 bradykinin receptor [2]): 0.41 nM

SMILES: CNC(=O)c1ccc(/C=C/C(=O)NCC(=O)N(C)c2cccc(COc3cccc4ccc(C)nc34)c2C)cc1
- IC50 (B2 bradykinin receptor [1]): 17 nM
- IC50 (B2 bradykinin receptor [2]): 150 nM

SMILES: CNC(=O)c1ccc(/C=C/C(=O)Nc2cccc(-c3ccc(C)c(COc4cccc5ccc(C)nc45)c3C)c2)cc1
- IC50 (B2 bradykinin receptor [1]): 94 nM
- IC50 (B2 bradykinin receptor [2]): > 10000 nM

SMILES: CNC(=O)c1ccc(/C=C/C(=O)NCc2sccc2-c2ccc(C)c(COc3cccc4ccc(C)nc34)c2C)cc1
- IC50 (B2 bradykinin receptor [1]): 2.8 nM
- IC50 (B2 bradykinin receptor [2]): 5.8 nM

The next lines start with results.

- IC50 (B2 bradykinin receptor [1]): 280 nM
- IC50 (B2 bradykinin receptor [2]): 4200 nM
SMILES: CC(=O)Nc1ccc(/C=C/C(=O)NCC(=O)Nc2ccc(Cl)c(COc3cccc4ccc(C)nc34)c2Cl)cn1

- IC50 (B2 bradykinin receptor [1]): 17 nM
- IC50 (B2 bradykinin receptor [2]): 14 nM
SMILES: CNC(=O)c1ccc(/C=C/C(=O)NC/C=C\c2ccc(Cl)c(COc3cccc4ccc(C)nc34)c2Cl)cc1

- IC50 (B2 bradykinin receptor [1]): 0.56 nM
- IC50 (B2 bradykinin receptor [2]): 0.37 nM
SMILES: CC(=O)Nc1ccc(/C=C/C(=O)NCc2cccn2-c2ccc(Cl)c(COc3cccc4ccc(C)nc34)c2Cl)cn1
- inhibition in vivo at 1 mg/kg (Cavia porcellus): 82.1%

- IC50 (B2 bradykinin receptor [1]): 0.64 nM
- IC50 (B2 bradykinin receptor [2]): 0.26 nM
SMILES: CNC(=O)c1ccc(/C=C/C(=O)NCc2cccn2-c2ccc(Cl)c(COc3cccc4ccc(C)nc34)c2Cl)cc1
- inhibition in vivo at 1 mg/kg (Cavia porcellus): 67.9%

- IC50 (B2 bradykinin receptor [1]): 0.76 nM
- IC50 (B2 bradykinin receptor [2]): 0.51 nM
SMILES: Cc1ccc2cccc(OCc3c(Cl)ccc(N(C)C(=O)CNC(=O)/C=C/c4ccc(/C=C/c5ccncc5)nc4)c3Cl)c2n1
- inhibition in vivo at 1 mg/kg (Cavia porcellus): 87.3%

- IC50 (B2 bradykinin receptor [1]): 220 nM
- IC50 (B2 bradykinin receptor [2]): 710 nM
SMILES: CNC(=O)c1ccc(/C=C/C(=O)NCC=Cc2ccc(Cl)c(COc3cccc4ccc(C)nc34)c2Cl)cc1

- IC50 (B2 bradykinin receptor [1]): 0.55 nM
- IC50 (B2 bradykinin receptor [2]): 3.2 nM
SMILES: Cc1ccc2cccc(OCc3c(Cl)ccc(N(C)C(=O)CNC(=O)/C=C/c4ccc(N5CCCC5=O)cc4)c3Cl)c2n1
- inhibition in vivo at 1 mg/kg (Cavia porcellus): 85.3%
